Source: article PMC3032979 (Structure (London, England : 1993), 2011)
Like-named read-outs stand apart in the source and are kept apart here.

Legend:
(L343F)CAR:RXR = biological target: T1, (L343F)CAR:RXR (Mus musculus, UniProt O35627, L343F); test: ITC, SRC1 peptide binding to; design: species or system murine (mCAR LBD), human (RXR LBD); details: for ΔG / −TΔS / n (one-site binding model) / ΔH: SRC1 peptide binding, 25°C; for ΔG / −TΔS: pH 7.2; for n (one-site binding model) / ΔH: pH 7.2, average of at least three experiments ± SD
T1 sequence (O35627 117-358 L343F): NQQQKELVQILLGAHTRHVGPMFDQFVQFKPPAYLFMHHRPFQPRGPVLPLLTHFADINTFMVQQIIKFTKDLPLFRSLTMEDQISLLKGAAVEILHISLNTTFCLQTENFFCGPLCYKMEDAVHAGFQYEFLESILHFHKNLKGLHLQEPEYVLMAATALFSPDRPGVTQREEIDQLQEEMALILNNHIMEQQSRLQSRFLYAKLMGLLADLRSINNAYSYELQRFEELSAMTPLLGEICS
T1 sequence (P19793 225-462 partner limits assumed): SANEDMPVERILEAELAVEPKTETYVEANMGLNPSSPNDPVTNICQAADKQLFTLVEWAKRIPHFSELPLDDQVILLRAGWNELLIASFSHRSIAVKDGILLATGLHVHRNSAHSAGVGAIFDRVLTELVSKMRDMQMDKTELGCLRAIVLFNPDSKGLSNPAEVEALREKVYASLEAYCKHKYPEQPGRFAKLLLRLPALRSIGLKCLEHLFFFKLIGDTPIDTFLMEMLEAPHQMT

(L343A)CAR:RXR = (L343A)CAR:RXR (Mus musculus, UniProt O35627, L343A); test: ITC, SRC1 peptide binding to; design: species or system murine (mCAR LBD), human (RXR LBD); details: for ΔG / −TΔS / n (one-site binding model) / ΔH: SRC1 peptide binding, 25°C; for ΔG / −TΔS: pH 7.2; for n (one-site binding model) / ΔH: pH 7.2, average of at least three experiments ± SD
CAR:RXR [1] = biological target: T2, CAR:RXR (Mus musculus, UniProt O35627); test: ITC, SRC1 box 2 peptide binding to wild-type CAR:RXR LBDs; design: species or system murine (mCAR LBD), human (RXR LBD); details: for affinity of ligand-bound CAR:RXR for SRC1 coactivator (in words): saturating meclizine versus TCPOBOP
mCAR = details: LXRE response element, HepG2 cells; ref Huang et al., 2004; cited from earlier work
RXR LBD within CAR:RXR = test: differential amide HDX MS, RXR portion of CAR:RXR; design: species or system human; details: 4°C, pH 8, 10–3600 seconds
CAR LBD within CAR:RXR = test: differential amide HDX MS, CAR portion of CAR:RXR; design: species or system murine; details: for HDX kinetics versus unliganded CAR:RXR (in words): 4°C, pH 8, 10–3600 seconds
CAR:(W282F)RXR = test: steady-state tryptophan fluorescence quenching, CAR:; format: binding, murine (mCAR LBD), human (RXR LBD); details: 1.0 μM protein (Figure S2); excitation 295 nm; pH 8.0
CAR:RXR [2] = biological target: T2, CAR:RXR; test: effect of CAR ligands on 9-cis-retinoic acid; format: binding, murine (mCAR LBD), human (RXR LBD); details: fluorescence quenching at 340 nm upon titrating 9c into CAR:RXR
CAR:(W305F)RXR = test: steady-state tryptophan fluorescence quenching, CAR:; format: binding, murine (mCAR LBD), human (RXR LBD); details: 1.0 μM protein (Figure S2); excitation 295 nm; pH 8.0
Summary of the method: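 Human RXR LBD (residues 225–462) carrying W305F, co-expressed with CAR LBD in E. coli BL21(DE3) Gold (0.5 mM IPTG, 20 h, 20°C). Heterodimer purified by Ni-NTA, then size exclusion in 20 mM Tris-HCl pH 8.0, 250 mM NaCl, 2.5 mM EDTA, 5.0 mM DTT. Steady-state emission scanned 305–400 nm and compared with wild-type and W282F heterodimers at 340 nm.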

murine CAR = details: cited from earlier work
human CAR isoform = details: ref Huang et al., 2004; cited from earlier work
[3] = SRC1 peptide binding in the presence of meclizine (ten-fold excess), 25°C, pH 7.2
[4] = SRC1 peptide binding in the presence of meclizine (ten-fold excess), 25°C, pH 7.2, average of at least three experiments ± SD
[5] = residues 327–358 (H10, H11, H12)

Sequence of (L343A)CAR:RXR (O35627 117-358 L343A, other chains not shown): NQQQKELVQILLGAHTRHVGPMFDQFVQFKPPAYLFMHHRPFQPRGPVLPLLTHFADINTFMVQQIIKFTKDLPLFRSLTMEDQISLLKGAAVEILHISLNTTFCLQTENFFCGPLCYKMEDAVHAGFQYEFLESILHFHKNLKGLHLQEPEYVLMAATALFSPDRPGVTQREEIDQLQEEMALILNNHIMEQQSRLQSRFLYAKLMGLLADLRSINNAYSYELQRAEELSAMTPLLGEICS
T2 sequence (O35627 117-358, other chains not shown): as the sequence (O35627 117-358 L343A, other chains not shown) above, with A227L counted along it

CC[C@H](C)[C@H](NC(=O)[C@H](CCCCN)NC(=O)[C@H](Cc1c[nH]cn1)NC(=O)[C@@H](N)CCCNC(=N)N)C(=O)N[C@@H](CC(C)C)C(=O)N[C@@H](Cc1c[nH]cn1)C(=O)N[C@@H](CCCNC(=N)N)C(=O)N[C@@H](CC(C)C)C(=O)N[C@@H](CC(C)C)C(=O)N[C@@H](CCC(N)=O)C(=O)N[C@@H](CCC(=O)O)C(=O)NCC(=O)N[C@@H](CO)C(=O)O [SRC1 peptide]
affinity for coactivator and entropy (in words) ((L343F)CAR:RXR; (L343F)CAR:RXR, no ligand, versus wild-type complex): significantly greater affinity for coactivator and lower unfavorable entropy compared to the wild-type complex
ΔG ((L343F)CAR:RXR; L343F (androstenol)): -7.3 kcal/mol
−TΔS ((L343F)CAR:RXR; L343F (androstenol)): 2.7 kcal/mol
n (one-site binding model) ((L343F)CAR:RXR; L343F (androstenol)): 1.0 ± 0.04
ΔH ((L343F)CAR:RXR; L343F (androstenol)): -10.0 ± 0.2 kcal/mol
ΔG ((L343F)CAR:RXR; L343F (no ligand)): -8.2 kcal/mol
−TΔS ((L343F)CAR:RXR; L343F (no ligand)): 0.30 kcal/mol
n (one-site binding model) ((L343F)CAR:RXR; L343F (no ligand)): 0.97 ± 0.05
ΔH ((L343F)CAR:RXR; L343F (no ligand)): -8.5 ± 0.2 kcal/mol
unfavorable entropy (TΔS) of SRC1 peptide binding (in words) ((L343A)CAR:RXR; (L343A)CAR:RXR, no ligand): appreciably higher unfavorable entropy (TΔS)
affinity for SRC1 peptide (in words) ((L343A)CAR:RXR; (L343A)CAR:RXR, no ligand, versus wild-type CAR): lower than wild-type CAR
ΔG ((L343A)CAR:RXR; L343A (TCPOBOP)): -7.8 kcal/mol
−TΔS ((L343A)CAR:RXR; L343A (TCPOBOP)): 3.7 kcal/mol
n (one-site binding model) ((L343A)CAR:RXR; L343A (TCPOBOP)): 0.92 ± 0.14
ΔH ((L343A)CAR:RXR; L343A (TCPOBOP)): -11.5 ± 0.8 kcal/mol
ΔG ((L343A)CAR:RXR; L343A (no ligand)): -6.6 kcal/mol
−TΔS ((L343A)CAR:RXR; L343A (no ligand)): 4.0 kcal/mol
n (one-site binding model) ((L343A)CAR:RXR; L343A (no ligand)): 1.0 ± 0.13
ΔH ((L343A)CAR:RXR; L343A (no ligand)): -10.6 ± 0.5 kcal/mol
ΔG (CAR:RXR [1]; [3]): -8.2 kcal/mol
−TΔS (CAR:RXR [1]; [3]): 1.7 kcal/mol
n (one-site binding model) (CAR:RXR [1]; [4]): 0.95 ± 0.08
ΔH (CAR:RXR [1]; [4]): -9.9 ± 0.3 kcal/mol

Clc1cnc(Oc2ccc(Oc3ncc(Cl)cc3Cl)cc2)c(Cl)c1 [TCPOBOP, 1,4-bis[2-(3,5-dichloropyridyloxy)]benzene]
agonist response (in words) (mCAR): stronger agonist response from CAR than meclizine
HDX kinetics of RXR versus unliganded CAR:RXR (in words) (RXR LBD within CAR:RXR; RXR residues 416–432 (helix H10)): significant reduction in HDX kinetics
overall impact on conformational dynamics of CAR (in words) (CAR LBD within CAR:RXR; differential HDX, TCPOBOP compared with meclizine): broader and of greater magnitude than that of meclizine
HDX kinetics versus unliganded CAR:RXR (in words) (CAR LBD within CAR:RXR; residues 143–178 (helices H2′, H2″, parts of H3)): significant protection from exchange
HDX kinetics versus unliganded CAR:RXR (in words) (CAR LBD within CAR:RXR; [5]): most significant reductions in HDX behavior
HDX exchange kinetics, residues 339–345 in CAR (in words) (CAR LBD within CAR:RXR; residues 339–345, CAR(TCPOBOP):RXR compared with CAR(meclizine):RXR): greater magnitude reduction in exchange kinetics
tryptophan quenching of CAR:(W282F)RXR (in words) (CAR:(W282F)RXR): strong dose-dependent increase in tryptophan quenching
affinity of ligand-bound CAR:RXR for SRC1 coactivator (in words) (CAR:RXR [1]): higher affinity for coactivator than meclizine
effect on 9c binding to CAR:RXR (in words) (CAR:RXR [2]): do not appear to significantly affect 9-cis-retinoic acid (9c) binding to CAR:RXR
tryptophan fluorescence response of CAR:(W305F)RXR (in words) (CAR:(W305F)RXR): no significant response
transactivation by murine CAR (in words) (murine CAR; ref Tzameli et al., 2000): further enhanced

C[C@]12CC[C@@H](O)C[C@@H]1CC[C@@H]1[C@@H]2CC[C@]2(C)C=CC[C@@H]12 [androstenol, 5α-androst-16-en-3α-ol]
ligand function on murine CAR (in words) (murine CAR; androstane metabolites, ref Forman et al., 1998): physiological inverse agonist ligands of murine CAR

Cc1cccc(CN2CCN(C(c3ccccc3)c3ccc(Cl)cc3)CC2)c1 (stereo not drawn) [meclizine, 1-[(4-chlorophenyl)(phenyl)methyl]-4-(3-methylbenzyl)piperazine]
agonist response (in words) (mCAR): mCAR agonist
function on human CAR (in words) (human CAR isoform): inverse agonist
HDX kinetics of RXR versus unliganded CAR:RXR (in words) (RXR LBD within CAR:RXR; 84 regions of RXR): no significant differences in exchange kinetics in RXR
HDX kinetics versus unliganded CAR:RXR (in words) (CAR LBD within CAR:RXR; residues 228–245 (segment of β-sheet and H6)): significantly protected to exchange
HDX kinetics versus unliganded CAR:RXR (in words) (CAR LBD within CAR:RXR; [5]): significantly protected to exchange
affinity of ligand-bound CAR:RXR for SRC1 coactivator (in words) (CAR:RXR [1]): affinity for coactivator is less than CAR(TCPOBOP)
transactivation by murine CAR (in words) (murine CAR; ref Huang et al., 2004): further enhanced
